Test results from ChEMBL document CHEMBL3046406, “Herbicidal potential of ophiobolins produced by Drechslera gigantea” (2006).

Each compound was assayed on Echinochloa crus-galli (assay: Herbicidal activity against Echinochloa crus-galli (barnyard grass) assessed as diameter of leaf necrosis at 250 ug/ml measured after 2 days post compound treatment by leaf puncture assay).
Assay type: functional
Outline: (§1)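 Detached leaf segments (about 5 cm) from young greenhouse-grown plants, each with a superficial puncture lesion (0.5 mm) made by glass capillary. Compound dissolved in DMSO, diluted with distilled water (final DMSO 2%), 8 µL droplet applied. Segments held on moist filter paper at 25 °C under continuous fluorescent light (10000 lux). DMSO droplets as control. Necrosis scored visually on a 0–3 scale at day 2.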

Compound | Activity [mm]
CC(C)=C[C@H]1C[C@H](C)[C@]2(CC[C@]3(C)C[C@H]4[C@@H](C(=O)C[C@@]4(C)O)/C(C=O)=C\C[C@H]32)O1 [6-EPI-OHPIOBOLIN A] | 2

Each compound was assayed on Chenopodium album (assay: Herbicidal activity against Chenopodium album assessed as diameter of leaf necrosis at 250 ug/ml measured after 2 days post compound treatment by leaf puncture assay).
Assay type: functional
Outline: as §1

Compound | Activity [mm]
CC(C)=C[C@H]1C[C@H](C)[C@]2(CC[C@]3(C)C[C@H]4[C@@H](C(=O)C[C@@]4(C)O)/C(C=O)=C\C[C@H]32)O1 [6-EPI-OHPIOBOLIN A] | >3

The compounds below were run on Convolvulus arvensis (assay: Herbicidal activity against Convolvulus arvensis assessed as diameter of leaf necrosis at 100 ug/ml measured after 2 days post compound treatment by leaf puncture assay).
Assay type: functional
Outline: as §1

Compound | Activity [mm]
CC(C)=C[C@H]1C[C@H](C)[C@]2(CC[C@]3(C)C[C@H]4[C@@H](C(=O)C[C@@]4(C)O)/C(C=O)=C\C[C@H]32)O1 [6-EPI-OHPIOBOLIN A] | 2

Each compound was assayed on Sonchus oleraceus (assay: Herbicidal activity against Sonchus oleraceus assessed as diameter of leaf necrosis at 250 ug/ml measured after 2 days post-compound treatment by leaf puncture assay).
Assay type: functional
Outline: as §1

Compound | Activity [mm]
CC(C)=C[C@H]1C[C@H](C)[C@]2(CC[C@]3(C)C[C@H]4[C@@H](C(=O)C[C@@]4(C)O)/C(C=O)=C\C[C@H]32)O1 [6-EPI-OHPIOBOLIN A] | >3

What follows are compounds tested on Phalaris canariensis (assay: Herbicidal activity against Phalaris canariensis assessed as diameter of leaf necrosis at 250 ug/ml measured after 2 days post compound treatment by leaf puncture assay).
Assay type: functional
Outline: as §1

Compound | Activity [mm]
CC(C)=C[C@H]1C[C@H](C)[C@]2(CC[C@]3(C)C[C@H]4[C@@H](C(=O)C[C@@]4(C)O)/C(C=O)=C\C[C@H]32)O1 [6-EPI-OHPIOBOLIN A] | >3

The compounds below were run on Convolvulus arvensis (assay: Herbicidal activity against Convolvulus arvensis assessed as diameter of leaf necrosis at 50 ug/ml measured after 2 days post compound treatment by leaf puncture assay).
Assay type: functional
Outline: as §1

Compound | Activity [mm]
CC(C)=C[C@H]1C[C@H](C)[C@]2(CC[C@]3(C)C[C@H]4[C@@H](C(=O)C[C@@]4(C)O)/C(C=O)=C\C[C@H]32)O1 [6-EPI-OHPIOBOLIN A] | 2

What follows are compounds tested on Oloptum miliaceum (assay: Herbicidal activity against Piptatherum miliaceum assessed as diameter of leaf necrosis at 250 ug/ml measured after 2 days post compound treatment by leaf puncture assay).
Assay type: functional
Outline: as §1

Compound | Activity [mm]
CC(C)=C[C@H]1C[C@H](C)[C@]2(CC[C@]3(C)C[C@H]4[C@@H](C(=O)C[C@@]4(C)O)/C(C=O)=C\C[C@H]32)O1 [6-EPI-OHPIOBOLIN A] | 2

What follows are compounds tested on Chenopodium album (assay: Herbicidal activity against Chenopodium album assessed as diameter of leaf necrosis at 100 ug/ml measured after 2 days post compound treatment by leaf puncture assay).
Assay type: functional
Outline: as §1

Compound | Activity [mm]
CC(C)=C[C@H]1C[C@H](C)[C@]2(CC[C@]3(C)C[C@H]4[C@@H](C(=O)C[C@@]4(C)O)/C(C=O)=C\C[C@H]32)O1 [6-EPI-OHPIOBOLIN A] | 2

These compounds were tested on Amaranthus retroflexus (assay: Herbicidal activity against Amaranthus retroflexus assessed as diameter of leaf necrosis at 250 ug/ml measured after 2 days post compound treatment by leaf puncture assay).
Assay type: functional
Outline: as §1

Compound | Activity [mm]
CC(C)=C[C@H]1C[C@H](C)[C@]2(CC[C@]3(C)C[C@H]4[C@@H](C(=O)C[C@@]4(C)O)/C(C=O)=C\C[C@H]32)O1 [6-EPI-OHPIOBOLIN A] | 1

Each compound was assayed on Sonchus oleraceus (assay: Herbicidal activity against Sonchus oleraceus assessed as diameter of leaf necrosis at 100 ug/ml measured after 2 days post-compound treatment by leaf puncture assay).
Assay type: functional
Outline: as §1

Compound | Activity [mm]
CC(C)=C[C@H]1C[C@H](C)[C@]2(CC[C@]3(C)C[C@H]4[C@@H](C(=O)C[C@@]4(C)O)/C(C=O)=C\C[C@H]32)O1 [6-EPI-OHPIOBOLIN A] | >3

What follows are compounds tested on Echinochloa crus-galli (assay: Herbicidal activity against Echinochloa crus-galli (barnyard grass) assessed as diameter of leaf necrosis at 50 ug/ml measured after 2 days post compound treatment by leaf puncture assay).
Assay type: functional
Outline: as §1

Compound | Activity [mm]
CC(C)=C[C@H]1C[C@H](C)[C@]2(CC[C@]3(C)C[C@H]4[C@@H](C(=O)C[C@@]4(C)O)/C(C=O)=C\C[C@H]32)O1 [6-EPI-OHPIOBOLIN A] | 1

What follows are compounds tested on Cynodon dactylon (assay: Herbicidal activity against Cynodon dactylon assessed as diameter of leaf necrosis at 250 ug/ml measured after 2 days post compound treatment by leaf puncture assay).
Assay type: functional
Outline: as §1

Compound | Activity [mm]
CC(C)=C[C@H]1C[C@H](C)[C@]2(CC[C@]3(C)C[C@H]4[C@@H](C(=O)C[C@@]4(C)O)/C(C=O)=C\C[C@H]32)O1 [6-EPI-OHPIOBOLIN A] | 2

These compounds were tested on Diplotaxis erucoides (assay: Herbicidal activity against Diplotaxis erucoides assessed as diameter of leaf necrosis at 50 ug/ml measured after 2 days post compound treatment by leaf puncture assay).
Assay type: functional
Outline: as §1

Compound | Activity [mm]
CC(C)=C[C@H]1C[C@H](C)[C@]2(CC[C@]3(C)C[C@H]4[C@@H](C(=O)C[C@@]4(C)O)/C(C=O)=C\C[C@H]32)O1 [6-EPI-OHPIOBOLIN A] | 2

These compounds were tested on Setaria viridis (assay: Herbicidal activity against Setaria viridis assessed as diameter of leaf necrosis at 100 ug/ml measured after 2 days post compound treatment by leaf puncture assay).
Assay type: functional
Outline: as §1

Compound | Activity [mm]
CC(C)=C[C@H]1C[C@H](C)[C@]2(CC[C@]3(C)C[C@H]4[C@@H](C(=O)C[C@@]4(C)O)/C(C=O)=C\C[C@H]32)O1 [6-EPI-OHPIOBOLIN A] | >3

The compounds below were run on Bromus sterilis (assay: Herbicidal activity against Bromus sterilis assessed as diameter of leaf necrosis at 250 ug/ml measured after 2 days post compound treatment by leaf puncture assay).
Assay type: functional
Outline: as §1

Compound | Activity [mm]
CC(C)=C[C@H]1C[C@H](C)[C@]2(CC[C@]3(C)C[C@H]4[C@@H](C(=O)C[C@@]4(C)O)/C(C=O)=C\C[C@H]32)O1 [6-EPI-OHPIOBOLIN A] | 2

What follows are compounds tested on Phalaris canariensis (assay: Herbicidal activity against Phalaris canariensis assessed as diameter of leaf necrosis at 50 ug/ml measured after 2 days post compound treatment by leaf puncture assay).
Assay type: functional
Outline: as §1

Compound | Activity [mm]
CC(C)=C[C@H]1C[C@H](C)[C@]2(CC[C@]3(C)C[C@H]4[C@@H](C(=O)C[C@@]4(C)O)/C(C=O)=C\C[C@H]32)O1 [6-EPI-OHPIOBOLIN A] | 1

The compounds below were run on Cynodon dactylon (assay: Herbicidal activity against Cynodon dactylon assessed as diameter of leaf necrosis at 100 ug/ml measured after 2 days post compound treatment by leaf puncture assay).
Assay type: functional
Outline: as §1

Compound | Activity [mm]
CC(C)=C[C@H]1C[C@H](C)[C@]2(CC[C@]3(C)C[C@H]4[C@@H](C(=O)C[C@@]4(C)O)/C(C=O)=C\C[C@H]32)O1 [6-EPI-OHPIOBOLIN A] | 1

What follows are compounds tested on Digitaria sanguinalis (assay: Herbicidal activity against Digitaria sanguinalis (hairy crabgrass) assessed as diameter of leaf necrosis at 100 ug/ml measured after 2 days post compound treatment by leaf puncture assay).
Assay type: functional
Outline: as §1

Compound | Activity [mm]
CC(C)=C[C@H]1C[C@H](C)[C@]2(CC[C@]3(C)C[C@H]4[C@@H](C(=O)C[C@@]4(C)O)/C(C=O)=C\C[C@H]32)O1 [6-EPI-OHPIOBOLIN A] | 2

Each compound was assayed on Amaranthus retroflexus (assay: Herbicidal activity against Amaranthus retroflexus assessed as diameter of leaf necrosis at 100 ug/ml measured after 2 days post compound treatment by leaf puncture assay).
Assay type: functional
Outline: as §1

Compound | Activity [mm]
CC(C)=C[C@H]1C[C@H](C)[C@]2(CC[C@]3(C)C[C@H]4[C@@H](C(=O)C[C@@]4(C)O)/C(C=O)=C\C[C@H]32)O1 [6-EPI-OHPIOBOLIN A] | 1
